First the molecules themselves.
B1: tRNA (parent)
chain: GUUCCGUUGGCGUAAUGGUAACGCGUCUCCCUCCUAAGGAGAAGACUGCGGGUUCGAGUCCCGUACGGAACG

Fewer inactive variants are shown than the library holds.

The variants in the data set derive from B1. Nature of the data set: yeast fitness relative to wild type (ratio to wild type); higher = fitter; tRNA-Arg(CCU), competitive growth, 37 C, YPD. In outline:
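A pool of Saccharomyces cerevisiae strains, each with a tRNA-Arg(CCU) gene variant at the native genomic locus, was competed in YPD at 37°C for 24 hours across six parallel replicates. The variants had been chemically synthesised at a 3% per-site mutation rate over 69 sites, and gene amplicons before and after competition were read by 100-nucleotide paired-end sequencing. Darwinian fitness relative to wild type rested on changes in genotype frequencies. Genotypes required ≥ 100 starting reads, and estimates < 0.5 were set to 0.5.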
For the variant GUCCCGUUGGCAUAAUGGUAACGCGUCUCCCUCCUAAGGAGAAGUCUGCGGGUUCGAGUCCCGUAGGGAACG, the yeast fitness is 0.685.

GUCCCGUUGGCAUUAUGGUAACGCGUCUCCCUCCUAAGGAGAAGACUGCGGGUACGUGUCCCGUACGGAACG: the yeast fitness is ≤ 0.5. Then GUCCCGUUGGCGUAAUGGUAACGCGUCUCCCUCCUAAGGAGAAGACUGCGGGUUCGAGUCCCCUACGGAACG, with 0.747; and GUCCCGUUGGCGUAAUGGUAACGCGUCUCCCUCCUAAGGAGAAGACUGCGGGUUCGAGUCCCAUACGGAACG, with 0.909. Take GUCCCGUUGCCGUAAUGGUAACGCGUCUCCCUCCUAAGGAGAAGACUGCGGGUUGGAGUCCCGUACGGAACG: the yeast fitness is ≤ 0.5. Then GUCCCGUUGACGUAAUGGUAACACGUCUCCCUCCUAAGGAGAAGACUGCGGGUUCGAGUCCGGUACAGAACG, with ≤ 0.5. GUCCCGUUAGCGUAAUGGUAACGCGUCGCCCUCCUAAGGAGAAGACUGCGGGUUCGAGUCCCGUACGGAACG: the yeast fitness came to 0.59. With GUCCCGUUGGCGUAAUGAUAACGCGUCUCCAUCCUAAGGAGAAGACUGCGGGUUCCAGUCCCGUACGGCACG, the yeast fitness is ≤ 0.5. In the case of GUCCCGUUGGCAUAAUGGUAGCGCGUCUCCCUCCUAAGGAGAAGAGUGCAGGUUCGAGUCCCGUACGGAACG it was ≤ 0.5; in that of GUCCCGUUGGCGUAAUGGUAACGCGUCUCCCUCCUAAGAAGAAGACUGCGGGUUCGUGUCCGGUACGGAACG, ≤ 0.5. Then GUCCCGUUGGCGUAAUGCUAACGCGUCUCCGUCGUAAGGAGAAGACUGCGGGUUCGAGUCCCGUACGGAACG, with ≤ 0.5.

On to GUCCCGUUGGCGUAAUGGUAACGCGUCUCCCUCCUAAGGAGAAGACUGCGGAUUCGAGUCCCGUACGGAACG, for which the yeast fitness was determined as 0.743. Then GUCCCCUUGGCGUAAUGGUAACGCGUCUCCCUCCUAAGGAGAAGAAUGCGGGUUCGAGUCCCGUACGGAACG, with 0.645; and GUCCCGUUGGCGUAAUGGUAACGCGUCUCCCUCCUAAGGAGAACAAUGCGGGUUCGAGUCCCGUACGGAACG, with 0.672; and GUCCCGUUGGCAUAAUGGUAACGCGUCUCCCUCCUACGGAGAAGUCUCCAGGUUCGAGUCCCGUACGGAACG, with ≤ 0.5. Turning to GUCCCGUUGGCGUAAUGGUAACGCGUCUCCCUCCUAAGGAGAAGACUGCGGGUUCGACUCCCGUACCGAACG, the yeast fitness came out at 0.701. For the variant GUCCCCGUGGCGUAAUGGUAACGGGUAACCCUCCUAAGGAAAAGACUGCGGGUUCGAGUCCCGUACGGAACG, the yeast fitness amounted to 0.618.

In the case of GUCCCGUUGGCGUAAUGGUAACCCGUCUCCCUCCUAAGGAGAAGACUGCGGGUUCGAGUCCCGUAUGGAACG, the yeast fitness is ≤ 0.5. As for GUCCCGUUGGCGUAAUGGUAACGCGUCUCCCUCCUAAGGAGAAGACUCCGGGUUAGAGUCCCGUACGGAACG, the yeast fitness was found to be 0.541. As to GUCCCGUUGCCGUAAUGGUAACGCGUCUCCCUUCUAAGGCGAAGACUGCGGGUUCGAGUCCCGUACGGAACG, the yeast fitness was ≤ 0.5.

As for GUCCCGUUGGCGUAAUGGUAACGCGUCUCCCUCCUAAGGAGAAGACUGCGGGUUCGAGUCCCGUACAGAACG, the yeast fitness worked out at 0.871. In the case of GUCCCGUUGGCGUAAUGGUAACGCGUCUCCCUCCUAAGAAGAAGACUGCGGGUUCGAGUCCCGUACGGAACG it was 0.898. Consider GUCCCGUUGGCGUAAUGGUAACGCGUCUCCCUCCUAAGGAGAAGACUGCGCGUUCGAGUCCCGUACGGAACG, for which the yeast fitness worked out at 0.521.

Turning to GUCCCGUUGGCAUAAUGGUAACGCAUCUCCCUCCUAAGGAGAAGACUGCGGGUUCGAGUCCCGUACGGAACG, the yeast fitness amounted to 0.992. GUCCCGUUGGCGUAAUGGUAACGCGUCUCCCUCCUAAGGAGAAGACUGCAGGUUCGAGUCCCGUUCGGAACG: the yeast fitness turned out to be 0.652. GUCCCAUUGGCGUAAUGGUAACGCGUCUCCCUCCUAAGGAGAAGACUGCGGGUCCGAGUCGCGUACGGAACG: the yeast fitness was ≤ 0.5. Then GUCCCGUUGGCGUAAUGGUAACGCGUCUCCCUCCUAAGGAGAAGACUCCGGGUUCGAGUCCCGUAUGGAACG, with 0.761; and GUCCCGUUGGCGUAAUGCUAACGCGUCUCCGUCCUAAGGAGAAGACUGCGGGUUCGAGUCACGUACGGAACG, with 0.535.

With GUCCCGUUGGCAUAAUGGUAACGCGUCUCUCUCCUAAGGAGAAGAGUGCGGGUUCGAGUCCCGUACGGAACG, the yeast fitness is ≤ 0.5. Regarding GUCCCCUUGGCGUUAUGGUAACGCAUCUCCCUCCUAAAGAGAAGACAGCGGGUUCGAGUCCCGUACGGAACG, the yeast fitness was ≤ 0.5. On to GUCCCGUUGGCGUAAUGGUAACGCGUCUCCCUCCUAAGGAGAAGACUGCGGGUUCGACUCCCGUACGGAACG, for which the yeast fitness worked out at 0.97. Then GUCCCGUUGGCGUAAUCGUAACGCGUCUCCCUCCUAAGGAGAAGACUGCGGGUUCGAGUCCCGUACGGAACG, with 0.78. Then GUCCCGUUGGCAUAAUGGUAACGCGUCUCCCUCCUAAGGAGAAGACUGCGGGUUCGAGUCCCGUACGGAACG, with 0.963; and GUCCCGUUGGCGUAAUGGUAACGCCUCUCCCUCCUAAGGAGAAGACUACGGGUUCGAGUCCCGUACGGAACG, with 0.598; and GUCCCCUUGGCGUAAUGGUAACGCGUCUCCCUCCUAACGAGAAGAAUGCGGGUUCGAGUCCCGUACGGAACG, with ≤ 0.5. GUCCCGUUGGCAUAAUGGUAACGCGUCUCCCUCCUAAGGAGAAGUCUGCGGGUUUGAGUCCCGUACGGAACG: the yeast fitness was ≤ 0.5. GUCCCGUUAGCGUAAUGGUAACGCGUCUCCCUCCUAAGGAGAAGACUGCGGGUUCGCGUCCCGUACGGAACG: the yeast fitness was found to be 0.584.
